Screens deposited in PubChem by several laboratories.
Only some compounds are listed: those with a hit (about 1.5% of all), similar ones and a draw of the others.
Rad51 HR inh: Rad51 (human) homologous recombination inhibition; Q06609; hRad51 DNA strand exchange, fluorescence dequenching; inhibition, % at 10 µM; 200,000 compounds, 0.085% hits;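 active means inhibition above 40% at the single screening dose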
Target sequence (Q06609 whole entry, looked up): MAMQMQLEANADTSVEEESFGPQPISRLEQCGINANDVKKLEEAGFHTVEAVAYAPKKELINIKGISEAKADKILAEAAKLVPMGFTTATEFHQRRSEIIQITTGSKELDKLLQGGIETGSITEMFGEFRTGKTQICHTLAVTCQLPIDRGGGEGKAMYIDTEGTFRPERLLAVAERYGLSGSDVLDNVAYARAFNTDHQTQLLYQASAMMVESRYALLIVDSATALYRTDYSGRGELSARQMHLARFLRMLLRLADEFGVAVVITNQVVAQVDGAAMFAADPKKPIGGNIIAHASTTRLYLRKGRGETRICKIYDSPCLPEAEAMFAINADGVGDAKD
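System: human Rad51 nucleoprotein filaments preassembled on unlabelled ssDNA. Reagent: labelled 47-mer dsDNA for strand exchange. Schedule: 30-min compound preincubation and 15-min exchange, both room temperature. Measured by: FRET fluorescence dequenching, excitation 485 nm, emission 520 nm. Read-out: Fluorescence-based percent inhibition, control- and blank-normalised. Benchmarks: plate controls and plate blanks.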
TbHK1 inh: T. brucei hexokinase 1 inhibition; recombinant TbHK1, G6PDH-coupled NADH A340; inhibition, % at 10 µM; 220,000 compounds, 0.11% hits; AID 1430;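 active means inhibition of 50% or more in the single-dose primary screen; inactive means inhibition below 50%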
b-catenin transl: modulators of beta-catenin nuclear translocation | nuclear translocation activity, % at 5 µM | 190,000 compounds, 0.3% hits | HeLa beta-catenin nuclear translocation, immunofluorescence imaging;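 active means nuclear translocation activity above 50% at 5 µM, with a well cell count of 50 or more; inconclusive means wells under 50 cells across six images, flagged as toxic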;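 further: per-cell ratio of nuclear to cytoplasmic median beta-catenin stain intensity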
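Test system: HeLa cells, endogenous beta-catenin; Compound: single 5 µM dose plus 0.02–20 µM confirmation series; Times: compound exposure 24 h at 37°C; Signal: fluorescence imaging of beta-catenin antibody stain plus DAPI; Read-out: % activation, nuclear-to-cytoplasmic median beta-catenin signal ratio per cell.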
MT stabilizer: stabilizes microtubules in HeLa cells; HeLa tubulin immunostaining HCS, 24 h; share of cells brighter than vehicle mean+2SD; % tubulin-high responders, % at 10 µM; 200,000 compounds, 0.83% hits; AID 2205;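 active means plate Z-score above 3 for both tubulin-high and condensed-nucleus cell shares, with cell loss under 80%, at 10 µM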;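 further: anti alpha tubulin signal scored within the nucleus-defined area of each cell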
Dynein cargo inh: blocks dynein driven cargo transport along microtubules; z-score, hits read low; 3617.4 mouse cells, GR-EGFP nuclear translocation imaging; test concentration mostly 20 µM; stimulated with dexamethasone, 1 µM; stronger effect = lower value; 220,000 compounds, 0.47% hits;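 active means plate z-score of nuclear minus cytoplasmic receptor signal below a set negative limit, without overly bright fluorescence or cell loss, cut at about -3.5 in these data, passing the limit was not always enough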;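 further: z-score of nuclear minus cytoplasmic ring GR-EGFP intensity difference per well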
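Medium: Induction medium lacking tetracycline, stripped serum | Probe or stimulus: 1.0 µM final dexamethasone stimulus | Schedule: 48 h induction, then 1 h compound, then 30 min agonist, 37 °C | Signal: Automated 10x imaging of fixed Hoechst-stained cells | Evaluation: Per-cell GR-EGFP intensity, nucleus versus surrounding cytoplasmic ring, well-averaged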
Dynein inh conf: dynein cargo transport inhibition, confirmation; shares compounds with Dynein cargo inh; 3617.4 GR-EGFP nuclear translocation imaging, dexamethasone-induced; calls only at 20 µM; 1,000 compounds, 69% hits; AID 463116;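 active means inhibition of receptor movement into the nucleus at or above a set limit in both runs, with normal cell brightness and cell count; inconclusive means limit reached in only one run, brightness and count normal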;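 further: dexamethasone at 1 µM final in well for 30 min; nuclear minus cytoplasmic GR-EGFP mean intensity difference in channel 2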
Each line names hits and unclear results; the compound was inactive in the other large screens (follow-up assays come after a bar, where shown).

COc1ccc(CN(C)C(=O)CCl)cc1	Dynein cargo inh -4.35 | Dynein inh conf active
CCOC(=O)N1CCN(C(=O)Cn2c(=O)sc3ccccc32)CC1	none
O=C(CN1CCCc2ccccc21)NC(=O)NC1CCCCC1	none | Dynein inh conf inactive
Cc1cc2nc(-c3ccc(SCc4ccc(C(=O)O)cc4)nc3)[nH]c2cc1C	MT stabilizer 18
Cn1nnnc1SC1CC(=O)N(c2ccccc2)C1=O (stereo unspecified)	Dynein cargo inh -4.6 (no result: Rad51 HR inh) | Dynein inh conf active
O=C1OCC2=C1C(c1ccc(F)cc1)CC(=O)N2c1ccccc1 (stereo unspecified)	none (no result: Rad51 HR inh)
CC(=O)OCCCNc1cc(SCc2ccco2)c2nonc2c1[N+](=O)[O-]	Dynein cargo inh -5.5 | Dynein inh conf active
O=C(CSc1nnc(C2CCCCC2)o1)N1CCCCC1	none
CCC(=O)OCCNc1cc(Sc2nc3ccccc3[nH]2)c2nonc2c1[N+](=O)[O-]	Dynein cargo inh -4.9 | Dynein inh conf inactive
Clc1nssc1=Nc1ccccc1	none
CCOCCCNC(=S)N1CCN(Cc2ccc3c(c2)OCO3)CC1	none
CCC(=O)NC(=S)Nc1ccc2oc(-c3ccc(OC)cc3)nc2c1	none
CCS(=O)(=O)Nc1cccc(C2=NN(S(=O)(=O)CC)C(c3ccccc3)C2)c1 (stereo unspecified)	none
COc1ccc(Br)cc1/C=C/C(=O)c1ccc(NC(C)=O)cc1	b-catenin transl 52, Dynein cargo inh -3.5
Cc1ccc(S(=O)(=O)NC(C)(C)CSc2ncccn2)cc1	none
Cc1ccccc1Cn1ccc(NC(=O)CCSc2nc(-c3ccco3)cc(C(F)(F)F)n2)n1	none (no result: b-catenin transl)
COc1ccc(-c2nc3ccc(N4CCCC4)cc3c(=O)[nH]2)cc1OC	MT stabilizer 15 (no result: Rad51 HR inh)
CS(=O)(=O)N1CCC(C(=O)NCc2ccncc2)CC1	none (no result: Rad51 HR inh)
CN(Cc1ccc(Cl)cc1)C(=O)CCl	Dynein cargo inh -6.22 (no result: Rad51 HR inh) | Dynein inh conf active
CCOC(=O)C1(CCCc2ccccc2)CCN(C(=O)c2ocnc2C)CC1	none (no result: Rad51 HR inh)
CC(C)(C)c1cc(CCC(=O)NN)cc(C(C)(C)C)c1O	none
CSc1nncn1/N=C/c1ccc2c(c1)OCO2	none
Cc1nc(N2CCN(Cc3ccc(Cl)cc3)CC2)c2oc3ccccc3c2n1	none (no result: MT stabilizer)
O=C(CCl)N1CCN2C(=O)c3ccccc3C12c1ccc(Cl)cc1 (stereo unspecified)	Dynein cargo inh -4.6 | Dynein inh conf active
O=C(N/N=C/c1ccco1)c1cc(-c2cccc(Br)c2)nc2ccccc12	none (no result: Rad51 HR inh, b-catenin transl)
CC(C)(C)C(=O)Cn1ncc(Br)c(Br)c1=O	Dynein cargo inh -4.37 | Dynein inh conf active
Cc1cccc(/C=C\c2nc3ccccc3c(=O)[nH]2)c1	MT stabilizer 12 (no result: Rad51 HR inh)
CCC1CCc2c(c3ccccc3[nH]c2=O)O1 (stereo unspecified)	none (no result: Rad51 HR inh)
COc1ccc2[nH]c(=O)c(CN(Cc3ccco3)C(=O)c3ccccc3)cc2c1	none
O=C(c1nnsc1S(=O)c1ccc(Cl)cc1)N1CCOCC1 (stereo unspecified)	Dynein cargo inh -4.77 | Dynein inh conf active
Cc1nc(N2CCN(C(=O)c3ccco3)CC2)c2oc3ccccc3c2n1	none (no result: TbHK1 inh, MT stabilizer, Dynein cargo inh)
CCCCc1ccc(/C=C2\C(=O)c3ccccc3C(O)=C2C(=O)OCC)cc1	Dynein cargo inh -4.2 | Dynein inh conf active
COc1ccc(C(=O)Nc2ncc3c(n2)CC(C)CC3=O)cc1 (stereo unspecified)	none
O=C(Nc1ccc(Cl)cc1)Nc1ccccc1Sc1ncc([N+](=O)[O-])s1	none (no result: MT stabilizer)
Cc1c(NC(=O)c2cc3nc(-c4ccc(Br)cc4)cc(C(F)(F)F)n3n2)c(=O)n(-c2ccccc2)n1C	none
CN(Cc1ccc(Cl)s1)C(=O)CCl	Dynein cargo inh -5.66 | Dynein inh conf active
O=C(N/N=C/c1ccc(F)cc1)c1sccc1OCc1ccc(F)cc1	b-catenin transl 87, MT stabilizer 34
COc1cccc(OC)c1C(=O)Nc1ccc2c(c1)OCCO2	none
O=[N+]([O-])c1c(NCCCO)cc(Sc2nc3ccccc3s2)c2nonc12	Dynein cargo inh -4.1 (no result: Rad51 HR inh, b-catenin transl) | Dynein inh conf active
Cc1cc(/C=C2\C(=N)N3N=C(C(C)C)SC3=NC2=O)c(C)n1Cc1ccccc1	none (no result: MT stabilizer)
CCOc1ccc(/C=N/NC(=O)c2cc(-c3ccco3)nc3ccccc23)cc1	none (no result: b-catenin transl)
COc1ccc(N/C=C/c2nc(SC)nnc2C)cc1	none | Dynein inh conf inactive
COc1ccc(-n2nnnc2S(=O)(=O)Cc2ccc(C(=O)O)cc2)cc1	none (no result: b-catenin transl)
CCCc1nn(-c2cc(Cl)ccc2OC)c2c1C(=O)CC(C)(C)C2	MT stabilizer 12 (no result: b-catenin transl)
CSc1nc2ccccc2cc1/C=C(\C#N)c1cccc(C)c1	none (no result: b-catenin transl)
O=C(CCl)c1ccc2c(c1)CCN2C(=O)C1CCCCC1	Dynein cargo inh -5.68 | Dynein inh conf active
Cc1cc(Br)ccc1NC(=O)c1ccccc1-c1ccccc1	none
COCCOC(=O)/C(=C\c1cc(C(C)(C)C)c(O)c(C(C)(C)C)c1)C(C)=O	Dynein cargo inh -5.34 (no result: MT stabilizer) | Dynein inh conf active
COC(=O)[C@@]1(Cc2ccccc2)[C@@H]2C(=CC(=O)[C@H]2CC(=O)C(=O)N(C)C)CN1C(=O)c1ccccc1	Dynein cargo inh -5.16 | Dynein inh conf active
O=C(COc1ccc(/C=C\[N+](=O)[O-])cc1)N1CCOCC1	Dynein cargo inh -5.04 | Dynein inh conf active
CCOC(=O)c1cc2nc(Nc3ccc(OC)cc3)sc2s1	none
CNC(=O)c1nnsc1S(=O)(=O)c1ccc(Cl)cc1	Dynein cargo inh -4.01 | Dynein inh conf active
Cc1cccc(NC(=O)CCC(=O)OCC(=O)c2ccc(Oc3ccc([N+](=O)[O-])cc3)cc2)c1	Dynein cargo inh -4.4 (no result: Rad51 HR inh) | Dynein inh conf inconclusive
COc1cccc(N/C(N)=N/c2nc(CSc3ccccn3)cc(=O)[nH]2)c1	none
Cc1ccc(S(=O)(=O)N(CC(=O)N=Nc2c(O)[nH]c3ccccc23)c2ccc(C)c(C)c2)cc1	MT stabilizer 20 (no result: Rad51 HR inh)
COc1ccc(N(C(=O)CCl)C(C(=O)NCCc2ccccc2)c2cccs2)cc1Cl (stereo unspecified)	Dynein cargo inh -4.8 (no result: Rad51 HR inh) | Dynein inh conf active
CCCSc1cc(NCCOC(=O)CCC)c([N+](=O)[O-])c2nonc12	Dynein cargo inh -4.9 | Dynein inh conf active
CC1=Nc2ccccc2/C1=C/c1nc(-c2ccc(C)s2)oc1O	none | Dynein inh conf inconclusive
CCOc1ccc(Nc2cc(C)nc(-n3nc(C)cc3C)n2)cc1	b-catenin transl 87
O=C1C2CCCN2C(=O)N1CCCCN1CCN(c2ccccc2)CC1 (stereo unspecified)	none (no result: Rad51 HR inh)
O=C(CCl)c1ccc2c(c1)CCN2C(=O)C1CC1	Dynein cargo inh -4.81 | Dynein inh conf active
